Activity calls are given as the source filed them. The rule behind the calls is not given here.
Key:
[1] = target: T1, Nitric oxide synthase, inducible (Mus musculus) (UniProt P29477); conditions: RAW264.7, 300 uM
T1 sequence (whole entry): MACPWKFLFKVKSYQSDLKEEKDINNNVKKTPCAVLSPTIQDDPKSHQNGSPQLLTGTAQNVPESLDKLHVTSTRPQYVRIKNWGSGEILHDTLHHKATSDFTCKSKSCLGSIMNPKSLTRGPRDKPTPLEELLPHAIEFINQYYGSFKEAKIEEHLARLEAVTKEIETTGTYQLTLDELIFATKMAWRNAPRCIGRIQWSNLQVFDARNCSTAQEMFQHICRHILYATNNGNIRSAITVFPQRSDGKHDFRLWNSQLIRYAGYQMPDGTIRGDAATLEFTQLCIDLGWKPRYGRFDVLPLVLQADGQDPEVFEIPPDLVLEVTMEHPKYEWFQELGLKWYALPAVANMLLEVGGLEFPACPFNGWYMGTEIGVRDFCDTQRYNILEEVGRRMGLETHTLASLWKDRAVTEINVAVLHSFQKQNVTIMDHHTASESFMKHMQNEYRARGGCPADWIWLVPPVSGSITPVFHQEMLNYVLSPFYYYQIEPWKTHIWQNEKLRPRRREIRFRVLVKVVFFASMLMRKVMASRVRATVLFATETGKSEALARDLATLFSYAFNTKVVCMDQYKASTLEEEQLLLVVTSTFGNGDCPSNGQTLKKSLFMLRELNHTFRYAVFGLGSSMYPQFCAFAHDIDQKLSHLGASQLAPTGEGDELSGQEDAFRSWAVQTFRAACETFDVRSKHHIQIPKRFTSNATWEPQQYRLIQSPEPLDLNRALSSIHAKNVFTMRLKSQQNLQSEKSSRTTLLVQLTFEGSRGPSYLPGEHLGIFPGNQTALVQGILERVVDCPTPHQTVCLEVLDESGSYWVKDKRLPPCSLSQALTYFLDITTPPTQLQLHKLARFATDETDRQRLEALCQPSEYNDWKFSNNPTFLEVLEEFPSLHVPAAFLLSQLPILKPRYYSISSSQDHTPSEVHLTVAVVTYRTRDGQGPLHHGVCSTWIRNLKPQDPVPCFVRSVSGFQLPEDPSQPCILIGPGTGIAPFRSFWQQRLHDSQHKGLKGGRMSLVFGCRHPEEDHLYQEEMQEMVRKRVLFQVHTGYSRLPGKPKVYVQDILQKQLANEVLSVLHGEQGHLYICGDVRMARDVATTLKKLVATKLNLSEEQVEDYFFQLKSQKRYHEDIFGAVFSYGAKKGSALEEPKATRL

[2] = target: T1, Nitric oxide synthase, inducible (Mus musculus); assay: Inhibition of iNOS in mouse RAW264.7 cells at 50 ug/ml; type: cell-based
RAW264.7 [3] = assay: Inhibition of LPS-induced NO production in mouse RAW264.7 cells assessed as reduction in nitrite level after 24 hrs by Griess reagent method in presence of TLR4 agonist Kdo2; type: functional, cell-based
In short: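 TLR4 activation of RAW 264.7 cells with Kdo2-lipid A at 500 ng/mL, together with compound at 30−60 μg/mL for 24 h. Nitrite in the culture medium determined by Griess reaction.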

RAW264.7 [4] = assay: Reduction of iNOS mRNA expression in LPS-stimulated mouse RAW264.7 cells after 24 hrs by RT-PCR analysis; type: functional, cell-based
In short: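 LPS-stimulated macrophages given compound at 20−60 μg/mL for 24 h. iNOS mRNA (775 bp) measured by semiquantitative competitive RT-PCR against beta-actin mRNA (513 bp). One representative of three experiments.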

RAW264.7 [5] = assay: Cytotoxicity against mouse RAW264.7 cells assessed as reduction in mitochondrial respiration by MTT assay; type: cell-based
In short: (§1)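 RAW 264.7 cells exposed to compound at 20−60 μg/mL over the course of the experimental procedures. Viability checked by trypan blue exclusion (membrane integrity) and by MTT test (cellular metabolism/mitochondrial respiration).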

RAW264.7 [6] = assay: Inhibition of LPS-induced NO production in mouse RAW264.7 cells assessed as reduction in nitrite level at 30 ug/ml after 24 hrs by Griess reagent method; type: functional; conditions: RAW264.7, 24 h
RAW264.7 [7] = assay: Inhibition of LPS-induced NO production in mouse RAW264.7 cells assessed as reduction in nitrite level within 24 hrs by Griess reagent method; type: functional, cell-based; conditions: for IC50: RAW264.7, 24 h
[8] = target: Transcription factor p65 (Mus musculus) (UniProt Q04207); assay: Inhibition of NFkappa-B p65 subunit nuclear translocation in LPS-stimulated mouse RAW264.7 cells preincubated for 30mins before LPS treatment by Western blot analysis; type: cell-based
In short: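 Macrophages pre-incubated with compound at 20−60 μg/mL for 30 min, then stimulated with LPS for 20 min. Nuclear extracts immunoblotted against NF-κB p65, detected as a 65 kD band.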

RAW264.7 [9] = assay: Inhibition of LPS-induced NO production in mouse RAW264.7 cells assessed as reduction in nitrite level after 24 hrs by Griess reagent method in presence of IFN-gamma; type: functional, cell-based
In short: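 Stimulation of the JAK-STAT pathway in RAW 264.7 cells with interferon-gamma at 100 U/mL in the presence of compound. Inducible NO synthesis measured as medium nitrite by Griess reaction.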

RAW264.7 [10] = assay: Inhibition of LPS-induced NO production in mouse RAW264.7 cells assessed as reduction in nitrite level after 24 hrs by Griess reagent method in presence of TLR2 agonist pam2CSK4; type: functional, cell-based
[11] = target: T1, Nitric oxide synthase, inducible (Mus musculus); assay: Inhibition of iNOS in mouse RAW264.7 cells at 60 ug/ml; type: cell-based
In short: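 Cytosolic iNOS enzymatic activity assayed with compound at 60 μg/mL final concentration, compared with incubations lacking compound. L-NAME (300 μM) and W1400 (50 μg/mL) served as reference inhibitors.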

RAW264.7 [12] = assay: Reduction of IL-6 mRNA expression in LPS-stimulated mouse RAW264.7 cells by RT-PCR analysis; type: functional, cell-based
In short: (§2)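 IL-1beta, IL-6 and TNF-alpha mRNA from RAW 264.7 cells quantified by real-time RT-PCR using intron- or exon−exon boundary spanning primers. Results given as mean normalized expression; IL-6 and TNF-alpha levels normalized to 1000 copies of beta-actin.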

RAW264.7 [13] = assay: Cytotoxicity against LPS-stimulated mouse RAW264.7 cells assessed as decrease in total mRNA transcription after 24 hrs by RT-PCR analysis; type: cell-based; conditions: raw264.7, 24 h
In short: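 LPS-stimulated RAW 264.7 macrophages co-incubated with test compound at 20−60 μg/mL for 24 h. iNOS mRNA (775 bp) and beta-actin mRNA (513 bp) analysed by semiquantitative competitive RT-PCR, with actin mRNA used to judge any generalized fall in transcription. One representative of three experiments.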

RAW264.7 [14] = assay: Inhibition of LPS-induced NO production in mouse RAW264.7 cells assessed as reduction in nitrite level at 20 ug/ml after 24 hrs by Griess reagent method; type: functional; conditions: RAW264.7, 24 h
RAW264.7 [15] = assay: Inhibition of LPS-induced NO production in mouse RAW264.7 cells assessed as reduction in nitrite level at 60 ug/ml after 24 hrs by Griess reagent method; type: functional; conditions: RAW264.7, 24 h
RAW264.7 [16] = assay: Reduction of iNOS expression in LPS-stimulated mouse RAW264.7 cells after 24 hrs by Western blot analysis; type: functional, cell-based
In short: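 Cells treated with LPS and compound at 10−60 μg/mL for 24 h. Lysates immunoblotted with rabbit polyclonal anti-iNOS, detecting a 130 kD band matched to purified iNOS. Beta-actin (43 kD) used as loading control.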

RAW264.7 [17] = assay: Cytotoxicity against mouse RAW264.7 cells assessed as reduction in cellular metabolism by MTT assay; type: ADME, cell-based
In short: as §1

RAW264.7 [18] = assay: Inhibition of LPS-induced NO production in mouse RAW264.7 cells assessed as reduction in nitrite level after 48 hrs by Griess reagent method in presence of TLR2 agonist pam2CSK4; type: functional, cell-based
In short: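 Cells stimulated through TLR2 with Pam2CSK4 (500 ng/mL) and incubated with compound at 30−60 μg/mL for 48 h. Nitrite read-out by Griess reaction.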

RAW264.7 [19] = assay: Reduction of IL-1beta mRNA expression in LPS-stimulated mouse RAW264.7 cells by RT-PCR analysis; type: functional, cell-based
In short: as §2

RAW264.7 [20] = assay: Cytotoxicity against mouse RAW264.7 cells assessed as reduction in membrane integrity by MTT assay; type: cell-based; conditions: in the assay text read “trypan blue exclusion assay” for “MTT assay”
In short: as §1

RAW264.7 [21] = assay: Inhibition of LPS-induced NO production in mouse RAW264.7 cells assessed as reduction in nitrite level after 24 hrs by Griess reagent method in presence of TLR4 agonist Kdo2
[22] = target: T2, Nuclear factor NF-kappa-B p105 subunit (Mus musculus) (UniProt P25799); assay: Inhibition of binding of NFkappa-B p50 subunit to biotinylated consensus sequence in nuclear extract of LPS-stimulated mouse RAW264.7 cells after 1 hr by; type: cell-based
T2 sequence (whole entry): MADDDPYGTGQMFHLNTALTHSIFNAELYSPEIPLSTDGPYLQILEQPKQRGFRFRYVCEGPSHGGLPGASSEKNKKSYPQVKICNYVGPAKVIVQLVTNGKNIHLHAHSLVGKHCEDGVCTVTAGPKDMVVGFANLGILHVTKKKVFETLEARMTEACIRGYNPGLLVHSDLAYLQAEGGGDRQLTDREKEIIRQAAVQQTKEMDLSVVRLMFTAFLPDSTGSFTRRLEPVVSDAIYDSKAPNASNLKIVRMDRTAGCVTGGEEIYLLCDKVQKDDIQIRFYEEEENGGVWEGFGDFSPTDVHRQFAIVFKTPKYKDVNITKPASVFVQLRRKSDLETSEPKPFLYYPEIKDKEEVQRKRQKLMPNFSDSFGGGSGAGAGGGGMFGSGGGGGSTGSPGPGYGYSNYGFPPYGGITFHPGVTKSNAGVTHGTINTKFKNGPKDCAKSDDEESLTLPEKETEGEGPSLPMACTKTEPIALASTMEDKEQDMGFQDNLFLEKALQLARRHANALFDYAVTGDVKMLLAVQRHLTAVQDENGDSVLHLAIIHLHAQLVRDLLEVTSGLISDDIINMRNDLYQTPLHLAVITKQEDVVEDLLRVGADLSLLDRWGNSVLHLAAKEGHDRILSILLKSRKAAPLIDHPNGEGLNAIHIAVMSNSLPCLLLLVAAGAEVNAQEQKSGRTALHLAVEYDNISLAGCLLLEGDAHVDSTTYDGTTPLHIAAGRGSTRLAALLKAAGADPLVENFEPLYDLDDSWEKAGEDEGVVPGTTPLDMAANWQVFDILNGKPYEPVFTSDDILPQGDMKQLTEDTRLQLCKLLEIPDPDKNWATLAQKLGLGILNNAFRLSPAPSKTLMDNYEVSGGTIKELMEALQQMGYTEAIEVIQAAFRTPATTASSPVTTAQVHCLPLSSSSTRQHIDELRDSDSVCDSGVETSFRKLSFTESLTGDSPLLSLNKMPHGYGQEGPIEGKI
In short: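 RAW 264.7 cells (1 × 10^6) seeded in six-well plates, with LPS and compound added together for 1 h. Nuclear extracts prepared and binding of NF-κB p50 to a biotinylated consensus sequence read as relative light units.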

RAW264.7 [23] = assay: Reduction of TNFalpha mRNA expression in LPS-stimulated mouse RAW264.7 cells by RT-PCR analysis; type: functional, cell-based
In short: as §2

Sequence of Transcription factor p65 (Mus musculus) (Q04207 whole entry): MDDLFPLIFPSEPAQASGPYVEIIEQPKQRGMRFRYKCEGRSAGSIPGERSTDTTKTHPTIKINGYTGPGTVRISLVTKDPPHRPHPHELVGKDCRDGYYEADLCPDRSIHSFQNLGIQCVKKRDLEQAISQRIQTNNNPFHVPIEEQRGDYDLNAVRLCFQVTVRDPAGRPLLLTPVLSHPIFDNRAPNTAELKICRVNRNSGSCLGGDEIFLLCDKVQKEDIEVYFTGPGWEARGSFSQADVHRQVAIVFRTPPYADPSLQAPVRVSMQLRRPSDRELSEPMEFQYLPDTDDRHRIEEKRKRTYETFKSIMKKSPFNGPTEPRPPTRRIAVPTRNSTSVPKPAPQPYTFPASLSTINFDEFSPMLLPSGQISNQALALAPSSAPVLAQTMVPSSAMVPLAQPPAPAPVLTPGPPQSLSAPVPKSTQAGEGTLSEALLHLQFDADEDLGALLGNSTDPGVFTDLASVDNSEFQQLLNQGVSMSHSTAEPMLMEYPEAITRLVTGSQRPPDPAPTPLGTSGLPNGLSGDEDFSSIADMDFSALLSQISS

COC(=O)[C@@H](N)CCCNC(=N)N[N+](=O)[O-]
inhibition [1]: > 70%

CC(=N)NCc1cccc(CN)c1
inhibition [2]: > 70%

O=C(O[C@H]1[C@@H]2OC(=O)c3cc(O)c(O)c(O)c3-c3c4cc(c(O)c3O)Oc3c(cc(O)c(O)c3O)C(=O)O[C@H]3C(O)O[C@@H]5COC(=O)c6cc(O)c(O)c(O)c6-c6c(cc(c(O)c6O)Oc6c(cc(O)c(O)c6O)C(=O)O[C@H]1C(O)O[C@@H]2COC4=O)C(=O)O[C@H]5[C@@H]3OC(=O)c1cc(O)c(O)c(O)c1)c1cc(O)c(O)c(O)c1 (stereo not given in full) [OENOTHEIN B]
inhibition (RAW264.7 [3]): Dose-dependent effect | Activity (RAW264.7 [4]): Dose-dependent effect | Activity (RAW264.7 [5]): Non-toxic | inhibition at 30 µg/mL (RAW264.7 [6]): 64.6% | inhibition (RAW264.7 [7]): Dose-dependent effect | IC50 (RAW264.7 [7]): 17.7 µM | inhibition [8]: Dose-dependent effect | inhibition (RAW264.7 [9]): inactive | inhibition (RAW264.7 [10]): Dose-dependent effect | inhibition [11]: inactive | Activity (RAW264.7 [12]): Active | Activity (RAW264.7 [13]): Non-toxic | inhibition at 20 µg/mL (RAW264.7 [14]): 34.8% | inhibition at 60 µg/mL (RAW264.7 [15]): 87.9% | Activity (RAW264.7 [16]): Dose-dependent effect | Activity (RAW264.7 [17]): Non-toxic | inhibition (RAW264.7 [18]): Dose-dependent effect | Activity (RAW264.7 [19]): Active | Activity (RAW264.7 [20]): Non-toxic | inhibition (RAW264.7 [21]): Dose-dependent effect | inhibition [22]: Active | Activity (RAW264.7 [23]): Active

O=C(O)c1cc(O)c(O)c(O)c1 [GALLIC ACID]
IC50 (RAW264.7 [7]): 632 µM

From ChEMBL document CHEMBL2176877, “Inhibition of NF-κB-dependent cytokine and inducible nitric oxide synthesis by the macrocyclic ellagitannin oenothein B in TLR-stimulated RAW 264.7 macrophages” (J Nat Prod, 2012)
